Experimental data published in PMC2193294 (The Journal of Experimental Medicine, 2001).

Key:
vWF [1] = assay: vWF reductase activity: collagen binding activity / vWF antigen ratio in vitro; type: biochemical, human
In short: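 Plasma from a TTP patient (plasmapheresis; centrifuged 2,000 g, 20 min, 4°C) was used at 10 μl with 90 μl Hepes-buffered saline containing 1 mM CaCl2. The buffer held purified human platelet TSP-1 (0.001–100 μg/ml; purified in 0.1 or 2 mM CaCl2 buffers, quantified by A280) or HMEC-1 conditioned medium. Incubation was 1 or 24 h at 37°C. Aliquots were diluted 10-fold and assayed for collagen binding and vWF antigen, giving a ratio. Triplicates, mean and SD.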

vWF [2] = assay: Formation of new thiols in vWF; type: biochemical, human
vWF [3] = details: cited from earlier work
vWF [4] = assay: Binding of TSP-1 to vWF; design: species or system human
In short: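 vWF (5 μg/ml in 0.1 M NaHCO3, pH 8.3) adsorbed to wells overnight at 4°C, then blocked with 2% BSA in HBS (90 min, 37°C). Control wells were BSA-blocked only, with 10 μg/ml TSP-1. TSP-1 (0–10 μg/ml) in Hepes/NaCl/1 mM CaCl2/1 mM MgCl2, pH 7.4, with 0, 5 or 20 mM NEM, 30 min RT with shaking. Wells washed with 1 M NaCl buffer. Detection: anti-TSP-1 mAb HB8432 (10 μg/ml), then peroxidase anti-mouse (1:1,000). Triplicates, mean and SD.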

activated platelets = details: cited from earlier work
[5] = cited from earlier work
collagen = details: cited from earlier work
vWF [6] = type: biochemical, human
plasma vWF = assay: Reduction in average multimer size of plasma vWF in mice; type: in vivo; details: Balb c mice, 1 mg/kg i.p., 24 h, P < 0.05
In short: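 Balb c mice aged 7–9 wk, n = 4 per group with 2 male and 2 female each, were given buffer vehicle or purified human platelet TSP-1 at 1 mg/kg as a 0.1 ml i.p. injection. After 24 h, EDTA plasma was collected by cardiac puncture. Plasma was assayed in triplicate for vWF collagen binding activity and vWF antigen, using anti-rat vWF polyclonal antibodies. Multimer size was expressed as the collagen binding/antigen ratio.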

[7] = Plasma concentration of human TSP-1 in mice after injection; type: in vivo; details: Balb c mice, 1 mg/kg i.p., 24 h after injection, TSP-1 ELISA
In short: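 Balb c mice (7–9 wk; 2 male, 2 female per group) received purified human platelet TSP-1 at 1 mg/kg as a 0.1 ml i.p. injection. EDTA blood was taken by cardiac puncture 24 h later. Human TSP-1 was measured by sandwich ELISA: HB8432 capture (5 μg/ml, pH 9.6, overnight at 4°C), BSA block, diluted plasma 30 min RT, biotin-HB8432 (5 μg/ml), then StreptABComplex/HRP (1:100). Standards were TSP-1-depleted plasma spiked with platelet TSP-1; the assay was linear over 1–100 ng/ml.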

platelet aggregation = details: high fluid shear; cited from earlier work

For `O=C(O)CN(CCN(CC(=O)O)CC(=O)O)CC(=O)O` [EDTA, reference compound], which “effect of EDTA (chelation of Ca2+) on vWF reductase activity of TSP-1” value (vWF [1]; not shown) is on record?
The value was “ablated the vWF reductase activity of TSP-1”.

And the “effect of EDTA on TSP-1–facilitated formation of free thiols in vWF” value (vWF [2]; not shown)?
Its value is “ablated TSP-1–facilitated formation of free thiols in vWF”.

What about the “effect of EDTA on vWF reductase activity in endothelial cell–conditioned medium” value (vWF [3]) of the same compound?
Its value is “inhibited”.

For `CCN1C(=O)C=CC1=O` [NEM, N-ethylmaleimide, reference compound], which “TSP-1/vWF complex formation vs NEM concentration” value (vWF [4]; NEM 0, 5, 20 mM, 30 min, room temperature) is on record?
Its value is “Complex formation increased with increasing NEM concentration”.

Which “affinity for activated platelets vs monomeric fragments” value (activated platelets) does the source give for “large vWF multimers: large multimers of von Willebrand factor” here?
The value was about 100 fold.

What about the “affinity for activated platelets vs small multimers” value (activated platelets) of the same compound?
Its value is “up to 10 fold”.

And the “ristocetin cofactor activity per unit antigen vs small multimers” value [5]?
The value was “considerably higher”.

With “multimeric vWF: multimeric von Willebrand factor” as the compound, how does the “collagen binding affinity vs monomeric vWF fragments” value (collagen) read?
Its value is about 100 fold.

Which results are given for thrombospondin-1 [TSP-1]?
average multimer size of plasma vWF (vWF [6]; TSP-1 added to TTP2 and TTP3 patient plasmas (not shown)): reduced the average multimer size of the plasma vWF; very large vWF multimers (vWF [6]; TTP1 patient plasma, 1 h, 37°C, 1% agarose gel): the very large multimers were lost; dependence of TSP-1–mediated reduction in vWF multimer size (vWF [1]; TTP1 plasma, TSP-1 0.001 to 100 μg/ml, 1 or 24 h, 37°C): concentration and time dependent; vWF reducing activity of three different preparations of platelet TSP-1 (vWF [1]; not shown): had the same vWF reducing activity; optimal TSP-1 concentration for reduction of vWF in 1 h (vWF [1]; purified TSP-1, ∼1 μg/ml plasma vWF, 1 h): ~0.1 µg/mL; optimal TSP-1 concentration for reduction of vWF in 24 h (vWF [1]; purified TSP-1, ∼1 μg/ml plasma vWF, 24 h): ~0.01 µg/mL; binding of TSP-1 to wells not coated with vWF (vWF [4]; 10 μg/ml TSP-1, BSA-blocked wells): no binding; dependence of MPB incorporation on TSP-1 concentration (vWF [2]; TSP-1 0.01 to 100 μg/ml, 60 min, 37°C): the incorporation increased with increasing TSP-1 concentration; formation of new thiols in vWF (MPB incorporation) (vWF [2]; purified human vWF 2 μg/ml, 60 min, 37°C, TSP-1 0.01 to 100 μg/ml or HMEC-1–conditioned medium, MPB 100 μM): resulted in incorporation of MPB into vWF; average multimer size of plasma vWF vs buffer vehicle (plasma vWF): significantly lower; concentration of human TSP-1 in mouse plasma [7]: ~1000 ng/mL

With “unusually large vWF multimers: unusually large vWF multimers secreted by endothelial cells” as the compound, how does the “induction of platelet aggregation vs largest plasma forms” value (platelet aggregation) read?
The value was “more effective”.
